# Laboratory results taken from ChEMBL document CHEMBL1134279, “Synthesis, nicotinic acetylcholine receptor binding, and antinociceptive properties of 2-exo-2-(2'-substituted-3'-phenyl-5'-pyridinyl)-7-azabicyclo[2.2.1]heptanes. Novel nicotinic antagonist” (J Med Chem, 2001).
# Calls of active or inactive are those of the source. The calls are words filed in the database; no cut-off is given here.
# Assays:
# [1] = Inhibition of [3H]epibatidine binding at the alpha beta nicotinic AChR in male rat cerebral cortex; assay type: tissue-based
# Mus musculus [2] = test: Compound at 10 mg/Kg was tested for antinociception in mice by hotplate assay; assay type: functional
# How it was run: (§1)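 Male ICR mice were given test agent and assessed for antinociception by tail-flick or hot-plate. Results are expressed as ED50 in mg/kg with confidence limits, or as percent effect at a single stated mg/kg dose.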
# Mus musculus [3] = test: Compound at 10 mg/Kg was tested for antinociception in mice by tail-flick assay; assay type: functional; how it was run: as §1
# Mus musculus [4] = organism: Mus musculus; test: Compound was tested for inhibition of antinociceptive effect of nicotine in mice by tail-flick assay; NA=Inactive; assay type: functional, organism-based
# How it was run: (§2)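 Antagonism was tested in male ICR mice given test agent sc, measuring blockade of nicotine-induced antinociception in tail-flick or hot-plate tests. Potency is expressed as AD50 in mg/kg with confidence limits.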
# Mus musculus [5] = test: Compound at 10 mg/Kg was tested for hypothermia in mice; assay type: functional
# How it was run: (§3)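 Male ICR mice were dosed and body temperature or locomotor activity was recorded. Values are ED50 in mg/kg with confidence limits, or the effect (change in °C for temperature) at a single stated mg/kg dose.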
# Mus musculus [6] = organism: Mus musculus; test: Compound was tested for inhibition of antinociceptive effect of nicotine in mice by hotplate assay; NA=Inactive; assay type: functional, organism-based; how it was run: as §2
# Mus musculus [7] = test: Compound at 15 mg/Kg was tested for antinociception in mice by tail-flick assay; assay type: functional; how it was run: as §1
# Mus musculus [8] = test: Compound at 15 mg/Kg was tested for antinociception in mice by hotplate assay; assay type: functional; how it was run: as §1
# Mus musculus [9] = organism: Mus musculus; test: Compound was tested to block the antinociceptive effect of nicotine in mice by tail-flick assay; assay type: functional; how it was run: as §2
# Mus musculus [10] = organism: Mus musculus; test: Compound was tested to block the antinociceptive effect of nicotine in mice by hotplate assay; assay type: functional; how it was run: as §2
# Mus musculus [11] = organism: Mus musculus; test: Effective dose for hypomotility in mice was determined; assay type: functional; how it was run: as §3
# Mus musculus [12] = organism: Mus musculus; test: Effective dose for antinociception in mice was determined by hotplate assay
# Mus musculus [13] = organism: Mus musculus; test: Effective dose for antinociception in mice was determined by tail-flick assay
# Mus musculus [14] = organism: Mus musculus; test: Effective dose for hypothermia in mice was determined
SMILES,Ki [1] [pM],Temperature (Mus musculus [5]) [°C],Effect (Mus musculus [7]) [%],Effect (Mus musculus [8]) [%],AD50 (Mus musculus [9]) [mg/kg],AD50 (Mus musculus [10]) [mg/kg],further results
CN(C)c1ncc(C2CC3CCC2N3)cc1-c1ccccc1 (configuration not stated),57500,,,,,,
Nc1ncc(C2CC3CCC2N3)cc1-c1ccccc1 (configuration not stated),330,-0.5,,,,,Effect (Mus musculus [2]): 15%; Effect (Mus musculus [3]): 2%; AD50 (Mus musculus [4]): inactive; AD50 (Mus musculus [6]): inactive
Clc1ncc(C2CC3CCC2N3)cc1-c1ccccc1 (configuration not stated),21,,,,,,
Nc1ccc(C2CC3CCC2N3)cn1 (configuration not stated),1300,,,,,,
Fc1ccc(C2CC3CCC2N3)cn1 (configuration not stated),27,,,,,,
Fc1ncc(C2CC3CCC2N3)cc1-c1ccccc1 (racemic),,-0.5,3,4,0.5,1.2,ED50 (Mus musculus [11]): 4.7 mg/kg
"Fc1ncc(C2CC3CCC2N3)cc1-c1ccccc1 (single isomer, unassigned; (+))",240,-0.4,7,8,1,2.4,
Fc1ncc(C2CC3CCC2N3)cc1-c1ccccc1 (stereo in doubt; (-)-5a),260,-0.8,5,10,0.08,0.7,
CN1CCC[C@H]1c1cccnc1 [NICOTINE],,,,,,,ED50 (Mus musculus [12]): 0.004 mg/kg; ED50 (Mus musculus [13]): 0.006 mg/kg; ED50 (Mus musculus [11]): 0.5 mg/kg; ED50 (Mus musculus [14]): 0.004 mg/kg
